Data set [1] in a line: Inhibition of Cytochrome P450. The data set is classed as ADME.
Data set [2] has as its target Voltage-gated inwardly rectifying potassium channel KCNH2 (Homo sapiens, UniProt Q12809). Description: Inhibition of human ERG.
Data set [3] deals with T1, Lysophosphatidic acid receptor 1 (Homo sapiens, UniProt Q92633). In words: Antagonist activity at human recombinant LPA1 expressed in chem-1 cells assessed as inhibition of LPA-induced intracellular calcium mobilization at 30 uM incubated for 30 mins prior to LPA-challenge measured over 100 secs by FLIPR assay. The data set is classed as functional, cell-based. The essentials: (§1)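 Calcium-optimized Chem-1 cells stably expressing human LPA1 or LPA3 (parental line with ionomycin as counterscreen), seeded 10,000/well the day before. Calcium-4 dye in HBSS/20 mM HEPES/2.5 mM probenecid loaded 30 min at 37 °C; compound added, 30 min at room temperature in the dark; LPA (18:1) 1 μM final. Peak fluorescence read over 100 s; IC50 from 10-concentration 4-parameter logistic fit, mean of at least three runs.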

Data set [4] deals with T2, Lysophosphatidic acid receptor 3 (Homo sapiens) (UniProt Q9UBY5).
T2 sequence (whole entry): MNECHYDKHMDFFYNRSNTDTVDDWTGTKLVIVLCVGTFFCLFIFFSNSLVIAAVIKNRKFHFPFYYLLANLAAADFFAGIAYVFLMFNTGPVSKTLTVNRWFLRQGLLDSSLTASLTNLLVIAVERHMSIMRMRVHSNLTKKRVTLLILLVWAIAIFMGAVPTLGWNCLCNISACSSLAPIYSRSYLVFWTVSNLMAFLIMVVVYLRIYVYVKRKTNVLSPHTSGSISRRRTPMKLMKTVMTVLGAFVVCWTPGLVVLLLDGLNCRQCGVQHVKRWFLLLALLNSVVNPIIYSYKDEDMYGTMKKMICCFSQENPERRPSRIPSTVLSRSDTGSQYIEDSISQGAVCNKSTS
Description: Antagonist activity at human recombinant LPA3 expressed in chem-1 cells assessed as inhibition of LPA-induced intracellular calcium mobilization at 30 uM incubated for 30 mins prior to LPA-challenge measured over 100 secs by FLIPR assay. The data set is classed as functional, cell-based. The gist of the method: as §1
Background: Calcium assays in cells follow changes in intracellular calcium, usually with a dye or a luminescent sensor.

The nature of data set [5]: Inhibition of LPA-induced proliferation of HLF incubated for 1 hr prior to LPA-challenge measured after 48 hrs by BrdU incorporation assay. The conditions noted are these: Homo sapiens.
Data set [6] has as its target T1, Lysophosphatidic acid receptor 1. In words: Antagonist activity at human recombinant LPA1 expressed in chem-1 cells assessed as inhibition of LPA-induced intracellular calcium mobilization incubated for 30 mins prior to LPA-challenge measured over 100 secs by FLIPR assay. In kind it is functional, cell-based. The essentials: as §1

T1 sequence (Q92633 whole entry): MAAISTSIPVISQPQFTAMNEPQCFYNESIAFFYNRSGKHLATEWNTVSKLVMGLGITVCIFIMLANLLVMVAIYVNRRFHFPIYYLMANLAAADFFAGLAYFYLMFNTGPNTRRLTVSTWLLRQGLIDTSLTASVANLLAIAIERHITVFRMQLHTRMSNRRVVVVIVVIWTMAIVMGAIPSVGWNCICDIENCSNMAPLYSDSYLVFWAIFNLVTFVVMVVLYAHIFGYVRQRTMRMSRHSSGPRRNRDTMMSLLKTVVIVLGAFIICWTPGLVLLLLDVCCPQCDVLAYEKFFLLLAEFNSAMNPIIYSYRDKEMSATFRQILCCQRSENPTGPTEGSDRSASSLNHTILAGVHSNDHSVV
Voltage-gated inwardly rectifying potassium channel KCNH2, sequence (Q12809 whole entry): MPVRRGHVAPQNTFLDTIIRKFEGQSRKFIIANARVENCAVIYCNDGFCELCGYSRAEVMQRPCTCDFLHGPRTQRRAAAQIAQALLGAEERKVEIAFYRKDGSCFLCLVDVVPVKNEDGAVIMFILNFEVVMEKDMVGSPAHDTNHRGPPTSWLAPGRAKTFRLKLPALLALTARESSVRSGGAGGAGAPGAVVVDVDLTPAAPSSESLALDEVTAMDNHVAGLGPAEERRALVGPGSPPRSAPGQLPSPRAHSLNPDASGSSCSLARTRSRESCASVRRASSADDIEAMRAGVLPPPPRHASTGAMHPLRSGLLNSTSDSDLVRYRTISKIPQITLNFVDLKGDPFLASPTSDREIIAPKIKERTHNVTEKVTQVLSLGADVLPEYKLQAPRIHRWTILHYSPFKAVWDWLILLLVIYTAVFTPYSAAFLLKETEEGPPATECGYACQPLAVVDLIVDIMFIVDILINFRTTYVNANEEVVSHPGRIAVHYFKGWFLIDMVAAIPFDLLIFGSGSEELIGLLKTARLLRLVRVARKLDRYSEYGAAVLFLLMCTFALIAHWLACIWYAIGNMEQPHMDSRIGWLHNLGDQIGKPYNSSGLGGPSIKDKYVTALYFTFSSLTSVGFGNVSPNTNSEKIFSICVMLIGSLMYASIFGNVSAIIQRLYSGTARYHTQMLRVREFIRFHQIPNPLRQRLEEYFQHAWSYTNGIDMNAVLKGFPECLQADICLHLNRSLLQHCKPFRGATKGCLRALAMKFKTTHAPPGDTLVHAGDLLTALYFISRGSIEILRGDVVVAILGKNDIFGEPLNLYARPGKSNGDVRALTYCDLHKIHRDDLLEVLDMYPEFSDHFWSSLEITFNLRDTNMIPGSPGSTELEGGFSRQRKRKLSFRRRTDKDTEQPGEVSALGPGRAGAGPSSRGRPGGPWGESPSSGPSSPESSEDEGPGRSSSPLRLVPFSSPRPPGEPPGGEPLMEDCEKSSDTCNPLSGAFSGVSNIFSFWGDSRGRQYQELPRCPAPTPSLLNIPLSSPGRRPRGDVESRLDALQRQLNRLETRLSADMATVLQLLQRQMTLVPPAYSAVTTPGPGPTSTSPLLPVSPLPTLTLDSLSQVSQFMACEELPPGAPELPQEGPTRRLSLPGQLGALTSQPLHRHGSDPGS

What is called inhibition is the percentage by which the read-out fell short of the control. As to `Cn1ncc(-c2ccc(-c3ccc(C4(C(=O)O)CC4)cc3)cc2)c1NC(=O)OC1COC1`, the “inhibition (INH)” value in data set [1] and in data set [2] was “Not Active” in each case. Besides, the inhibition in data set [3] and in data set [4] was 0% throughout.
Turning to `C[C@H](OC(=O)Nc1c(-c2ccc(-c3ccc(C4(C(=O)O)CC4)cc3)cc2)nnn1C)c1cccc(C(F)(F)F)c1`, the “inhibition (INH)” value in data set [1] and in data set [2] was “Not Active” throughout.
In general, IC50 refers to the midpoint of a concentration-inhibition curve. As for `CC(C)[C@@H](C)OC(=O)Nc1c(-c2ccc(-c3ccc(C4(C(=O)O)CC4)cc3)cc2)cnn1C`, the “inhibition (INH)” value in data set [1] and in data set [2] was “Not Active” throughout. Inhibition in data set [5] was half-maximal at 30 nM (IC50). In addition, in data set [4], the inhibition amounted to 9%.
`Cc1nnn(-c2ccc(-c3ccc(C4(C(=O)O)CC4)cc3)cc2)c1NC(=O)O[C@H](C)c1cccc(C(F)(F)F)c1`: the “inhibition (INH)” value in data set [1] and in data set [2] was “Not Active” throughout. For the same compound, half-maximal inhibition in data set [5] (IC50) required 1200 nM.
As to `C[C@@H](OC(=O)Nc1c(-c2ccc(CC(=O)O)cc2)cnn1C)c1ccccc1`, the “inhibition (INH)” value in data set [1] and in data set [2] was “Not Active” in each case.
Take `COc1ccc(-c2cnn(C)c2NC(=O)O[C@H](C)c2ccccc2)cc1`: the “inhibition (INH)” value in data set [1] and in data set [2] was “Not Active” in each case.
With `Cn1ncc(-c2ccc(-c3ccc(C4(C(=O)O)CC4)cc3)cc2)c1NC(=O)OC1CCC1`, the “inhibition (INH)” value in data set [1] and in data set [2] was “Not Active” throughout. The compound further displayed an IC50 in data set [5] of 192 nM. Moreover, the inhibition in data set [4] stood at 13.7%.
On to `CC(OC(=O)Nc1c(-c2ccc(-c3ccc(C4(C(=O)O)CC4)cc3)cc2)cnn1C)c1ccc(F)cc1` (racemic), for which the “inhibition (INH)” value in data set [1] and in data set [2] was “Not Active” each time. The compound further yielded an IC50 in data set [5] of 5 nM.
With `C[C@@H](OC(=O)Nc1c(-c2ccc(-c3ccc(C4(C(=O)O)CC4)cc3)cc2)nnn1C)c1ccccc1`, the “inhibition (INH)” value in data set [1] and in data set [2] was “Not Active” each time. This compound also registered an IC50 in data set [5] of 3 nM.
On to `CC[C@@H](C)OC(=O)Nc1c(-c2ccc(-c3ccc(C4(C(=O)O)CC4)cc3)cc2)cnn1C`, for which the “inhibition (INH)” value in data set [1] and in data set [2] was “Not Active” in each case. In data set [5], this compound displayed an IC50 of 48 nM. Besides, the inhibition in data set [4] came out at 0%.
`C[C@@H](OC(=O)Nc1c(-c2ccc(-c3ccc(C4(C(=O)O)CC4)cc3)cc2)cnn1C)c1ccccc1F`: the “inhibition (INH)” value in data set [1] and in data set [2] was “Not Active” each time. Besides, half-maximal inhibition in data set [5] (IC50) was put at 4.5 nM.
Turning to `C[C@@H](OC(=O)Nc1c(-c2ccc(-c3ccccc3)cc2)cnn1C)c1ccccc1`, the “inhibition (INH)” value in data set [1] and in data set [2] was “Not Active” in each case.
For the compound `Cc1nnn(-c2ccc(-c3ccc(C4(C(=O)O)CC4)cc3)cc2)c1NC(=O)OC(C)(C)C`, the “inhibition (INH)” value in data set [1] and in data set [2] was “Not Active” in each case. Moreover, 1620 nM corresponded to half-maximal inhibition in data set [5] (IC50). Moreover, the inhibition in data set [4] amounted to 0%.
Consider `CC[C@@H](C)OC(=O)Nc1c(C)nnn1-c1ccc(-c2ccc(C3(C(=O)O)CC3)cc2)cc1`, for which the “inhibition (INH)” value in data set [1] and in data set [2] was “Not Active” each time. In addition, the IC50 in data set [5] is 178 nM. The inhibition in data set [4] is 0%.
In the case of `CC(C)[C@@H](C)OC(=O)Nc1c(-c2ccc(-c3ccc(C4(C(=O)O)CC4)cc3)cc2)nnn1C`, the “inhibition (INH)” value in data set [1] and in data set [2] was “Not Active” throughout. The IC50 in data set [5] is 20 nM. Moreover, in data set [4], the inhibition was found to be 24%.
Turning to `C[C@@H](OC(=O)Nc1c(-c2ccc(-c3ccc(C4(C(=O)O)CC4)cc3)cc2)nnn1C)c1cccc(C(F)(F)F)c1`, the values for the IC50 in data set [6] and in data set [5] were 17 nM and 74 nM, respectively. In addition, the “inhibition (INH)” value in data set [1] and in data set [2] was “Not Active” throughout.
In the case of `C[C@@H](OC(=O)Nc1c(-c2ccc(-c3ccc(C4(C(=O)O)CC4)cc3)cc2)cnn1C)c1cccc(C(F)(F)F)c1`, the values for the IC50 in data set [6] and in data set [5] were 41 nM and 37 nM, respectively. Moreover, the “inhibition (INH)” value in data set [1] and in data set [2] was “Not Active” throughout.
With `C[C@@H](OC(=O)Nc1nncn1-c1ccc(-c2ccc(C3(C(=O)O)CC3)cc2)cc1)c1ccccc1`, the “inhibition (INH)” value in data set [1] and in data set [2] was “Not Active” in each case. The results for the inhibition in data set [3] and in data set [4] were 11% and 17%, respectively.
For the compound `C[C@@H](OC(=O)Nc1c(-c2ccc(-c3ccc(CC(=O)O)cc3)cc2)nnn1C)c1ccccc1`, the “inhibition (INH)” value in data set [1] and in data set [2] was “Not Active” each time. The same compound had an IC50 in data set [5] of 60 nM.
Regarding `C[C@@H](OC(=O)Nc1c(-c2ccc(-c3ccc(CC(=O)O)cc3)cc2)cnn1C)c1ccccc1`, the “inhibition (INH)” value in data set [1] and in data set [2] was “Not Active” in each case. For the same compound, the midpoint of inhibition in data set [5], the IC50, lay at 47 nM.
As for `C[C@@H](OC(=O)Nc1c(-c2ccc(-c3ccc(C4(C(=O)NS(C)(=O)=O)CC4)cc3)cc2)nnn1C)c1ccccc1`, the “inhibition (INH)” value in data set [1] and in data set [2] was “Not Active” throughout. Further, in data set [5], 4 nM corresponded to half-maximal inhibition (IC50).
`Cc1nnn(-c2ccc(-c3ccc(C4(C(=O)O)CC4)cc3)cc2)c1NC(=O)O[C@H](C)C(C)C`: the “inhibition (INH)” value in data set [1] and in data set [2] was “Not Active” throughout. This compound gave an IC50 in data set [5] of 60 nM. The inhibition in data set [4] worked out at 17%.
On to `C[C@@H](OC(=O)Nc1c(-c2ccccc2)cnn1C)c1ccccc1`, for which the “inhibition (INH)” value in data set [1] and in data set [2] was “Not Active” each time. Moreover, the inhibition in data set [3] came to 65%.
For `C[C@@H](OC(=O)Nc1nnn(C)c1-c1ccc(-c2ccc(C3(C(=O)O)CC3)cc2)cc1)c1ccccc1`, the “inhibition (INH)” value in data set [1] and in data set [2] was “Not Active” throughout. Moreover, the inhibition in data set [3] turned out to be 12%; in data set [4], 10%.
`Cc1nnn(-c2ccc(-c3ccc(CC(=O)O)cc3)cc2)c1NC(=O)O[C@H](C)c1ccccc1`: the “inhibition (INH)” value in data set [1] and in data set [2] was “Not Active” throughout. Also, the inhibition in data set [3] came to 41%; in data set [4], 3%.
On to `C[C@@H](OC(=O)Nc1cnnn1-c1ccc(-c2ccc(C3(C(=O)O)CC3)cc2)cc1)c1ccccc1`, for which the “inhibition (INH)” value in data set [1] and in data set [2] was “Not Active” each time. Inhibition in data set [5] was half-maximal at 40 nM (IC50). Besides, the inhibition in data set [4] is 23%.
For the compound `C[C@H](OC(=O)Nc1c(-c2ccccc2F)cnn1C)c1ccccc1Cl`, the “inhibition (INH)” value in data set [1] and in data set [2] was “Not Active” throughout.
With `C[C@@H](OC(=O)Nc1c(-c2ccc(-c3ccc(C4(C(=O)O)CC4)cc3)cc2F)nnn1C)c1ccccc1`, the “inhibition (INH)” value in data set [1] and in data set [2] was “Not Active” each time. For the same compound, the IC50 in data set [5] was 2 nM.
As for `C[C@@H](OC(=O)Nc1c(-c2ccc(-c3ccc(C4(C(=O)O)CC4)cc3)cc2)cnn1C)c1ccccc1`, the IC50 worked out at 21 nM in data set [6] and 2.6 nM in data set [5]. For the same compound, the “inhibition (INH)” value in data set [1] and in data set [2] was “Not Active” throughout.
As for `Cc1nnn(-c2ccc(-c3ccc(C4(C(=O)O)CC4)cc3)cc2)c1NC(=O)O[C@H](C)c1ccccc1C(F)(F)F`, the “inhibition (INH)” value in data set [1] and in data set [2] was “Not Active” throughout. Moreover, the IC50 in data set [5] came out at 77 nM. Further, the inhibition in data set [4] turned out to be 55%.
For the compound `CCOC(=O)C1(c2ccc(-c3ccc(-c4cnn(C)c4NC(=O)O[C@H](C)c4ccccc4)cc3)cc2)CC1`, the “inhibition (INH)” value in data set [1] and in data set [2] was “Not Active” each time. In addition, in data set [3], the inhibition was 65%.
On to `Cc1nnn(-c2ccc(-c3ccc(C4(C(=O)O)CC4)cc3)cc2)c1NC(=O)OC(C)C1CCC1` (racemic), for which the “inhibition (INH)” value in data set [1] and in data set [2] was “Not Active” throughout. Besides, the IC50 in data set [5] was 189 nM. In addition, the inhibition in data set [4] stood at 26%.
`C[C@@H](OC(=O)Nc1c(-c2ccc(C3CCC(CC(=O)O)CC3)cc2)nnn1C)c1ccccc1` (mixture of isomers): the “inhibition (INH)” value in data set [1] and in data set [2] was “Not Active” throughout. The same compound registered an IC50 in data set [5] of 7 nM.
For `Cc1nnn(-c2ccc(-c3ccc(C4(C(=O)O)CC4)cc3)cc2)c1NC(=O)O[C@H](C)c1ccccc1F`, the “inhibition (INH)” value in data set [1] and in data set [2] was “Not Active” in each case. The IC50 in data set [5] was 21 nM. The inhibition in data set [4] worked out at 42%.

The values above are taken from ChEMBL document CHEMBL2176934 (J Med Chem, 2012).
